The results in this text go back to ChEMBL document CHEMBL2424574, “Structure-activity relationships and pharmacophore model of a noncompetitive pyrazoline containing class of GluN2C/GluN2D selective antagonists” (J Med Chem, 2013).

The test system of data set [1] is Liver microsomes. Put plainly: Half life in human liver microsomes at 1 uM. The class given is ADME, Microsome. A digest of the protocol:
(§1)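 Human liver microsomes 0.5 mg/mL in 100 mM potassium phosphate pH 7.4 with 5 mM MgCl2 and 1 μM test compound. Preincubated 3 min at 37 °C, then started with 1 mM NADPH, with a testosterone control in parallel. Sampled at 0, 10, 20, 30 and 60 min and quenched in cold acetonitrile/water with formic acid and internal standard. Percent remaining by LC-MS/MS (MRM) versus time 0. t1/2 = 0.693/k from the ln-remaining slope; CLint = k/protein concentration.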

The test system of data set [2] is Liver microsomes. Kind of data set: Intrinsic clearance in human liver microsomes measured per mg of protein at 1 uM by LC-MS/MS analysis. Format: ADME, Microsome. A digest of the protocol:
as §1

Data set [3] has as its system Liver microsomes. Kind of data set: Metabolic stability in human liver microsomes assessed as compound remaining at 1 uM after 60 mins by LC-MS/MS analysis. The note with it: 1 h. The class given is ADME, Microsome. An outline of the steps:
as §1

Data set [4] concerns Liver microsomes. Put plainly: Metabolic stability in human liver microsomes assessed as compound remaining at 1 uM after 30 mins by LC-MS/MS analysis. The class given is ADME, Microsome. Particulars: 0.5 h. An outline of the steps: as §1
For data set [5], the system named is Liver microsomes. Kind of data set: Metabolic stability in human liver microsomes assessed as compound remaining at 1 uM after 20 mins by LC-MS/MS analysis. The class given is ADME, Microsome. A digest of the protocol: as §1
In data set [6] the test system is Liver microsomes. Put plainly: Metabolic stability in human liver microsomes assessed as compound remaining at 1 uM after 10 mins by LC-MS/MS analysis. Format: ADME, Microsome. A digest of the protocol: as §1
The subject of data set [7] is MDCK. Put plainly: Permeability across basolateral to apical side in dog MDCK cells expressing MDR1 assessed as compound recovery at 5 uM after 120 mins by LC-MS/MS analysis. Format: ADME, cell-based, Canis lupus familiaris. Particulars: 2 h. A digest of the protocol: (§2)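 MDR1-MDCK monolayers grown to confluence on collagen-coated polycarbonate membranes. Assay buffer was HBSS with 10 mM HEPES and 15 mM glucose, pH 7.4, and the receiver side also held 1% BSA. Monolayers were dosed apically (A-to-B) or basolaterally (B-to-A) at 5 μM, 37 °C, 5% CO2. Donor and receiver were sampled at 120 min, in duplicate, by LC-MS/MS (ESI). Papp and percent recovery were calculated from receiver/donor concentrations.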

The test system of data set [8] is MDCK. Put plainly: Apparent permeability across basolateral to apical side in dog MDCK cells expressing MDR1 at 5 uM after 120 mins by LC-MS/MS analysis. The class given is ADME, cell-based, Canis lupus familiaris. Particulars: 2 h. A digest of the protocol:
as §2

Data set [9] deals with MDCK. Put plainly: Permeability across apical to basolateral side in dog MDCK cells expressing MDR1 assessed as compound recovery at 5 uM after 120 mins by LC-MS/MS analysis. Format: ADME, cell-based, Canis lupus familiaris. Particulars: 2 h. An outline of the steps: as §2
Data set [10] relates to MDCK. Kind of data set: Apparent permeability across apical to basolateral side in dog MDCK cells expressing MDR1 at 5 uM after 120 mins by LC-MS/MS analysis. Format: ADME, cell-based, Canis lupus familiaris. The note with it: 2 h. An outline of the steps: as §2
Data set [11] deals with Glutamate receptor ionotropic, NMDA 2D (Rattus norvegicus) (UniProt Q62645). Put plainly: Negative allosteric modulation of recombinant rat GluN2D receptor expressed in Xenopus laevis oocytes at 100 uM by two-electrode voltage clamp method. The note with it: Oocyte. Format: cell-based. A digest of the protocol: (§3)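 Two-electrode voltage clamp of Xenopus oocytes expressing rat GluN1 with GluN2A, 2B, 2C or 2D. Holding potential −40 mV in recording solution (mM: 90 NaCl, 1 KCl, 0.5 BaCl2, 0.005 EDTA, 10 HEPES, pH 7.4, 23 °C). Compounds diluted from 20 mM DMSO stocks to 0.05–0.1% final DMSO. IC50 from a Hill fit to the averaged composite concentration–response curve, 5–24 oocytes from 2–4 frogs.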
Glutamate receptor ionotropic, NMDA 2D (Rattus norvegicus), sequence (Q62645 whole entry): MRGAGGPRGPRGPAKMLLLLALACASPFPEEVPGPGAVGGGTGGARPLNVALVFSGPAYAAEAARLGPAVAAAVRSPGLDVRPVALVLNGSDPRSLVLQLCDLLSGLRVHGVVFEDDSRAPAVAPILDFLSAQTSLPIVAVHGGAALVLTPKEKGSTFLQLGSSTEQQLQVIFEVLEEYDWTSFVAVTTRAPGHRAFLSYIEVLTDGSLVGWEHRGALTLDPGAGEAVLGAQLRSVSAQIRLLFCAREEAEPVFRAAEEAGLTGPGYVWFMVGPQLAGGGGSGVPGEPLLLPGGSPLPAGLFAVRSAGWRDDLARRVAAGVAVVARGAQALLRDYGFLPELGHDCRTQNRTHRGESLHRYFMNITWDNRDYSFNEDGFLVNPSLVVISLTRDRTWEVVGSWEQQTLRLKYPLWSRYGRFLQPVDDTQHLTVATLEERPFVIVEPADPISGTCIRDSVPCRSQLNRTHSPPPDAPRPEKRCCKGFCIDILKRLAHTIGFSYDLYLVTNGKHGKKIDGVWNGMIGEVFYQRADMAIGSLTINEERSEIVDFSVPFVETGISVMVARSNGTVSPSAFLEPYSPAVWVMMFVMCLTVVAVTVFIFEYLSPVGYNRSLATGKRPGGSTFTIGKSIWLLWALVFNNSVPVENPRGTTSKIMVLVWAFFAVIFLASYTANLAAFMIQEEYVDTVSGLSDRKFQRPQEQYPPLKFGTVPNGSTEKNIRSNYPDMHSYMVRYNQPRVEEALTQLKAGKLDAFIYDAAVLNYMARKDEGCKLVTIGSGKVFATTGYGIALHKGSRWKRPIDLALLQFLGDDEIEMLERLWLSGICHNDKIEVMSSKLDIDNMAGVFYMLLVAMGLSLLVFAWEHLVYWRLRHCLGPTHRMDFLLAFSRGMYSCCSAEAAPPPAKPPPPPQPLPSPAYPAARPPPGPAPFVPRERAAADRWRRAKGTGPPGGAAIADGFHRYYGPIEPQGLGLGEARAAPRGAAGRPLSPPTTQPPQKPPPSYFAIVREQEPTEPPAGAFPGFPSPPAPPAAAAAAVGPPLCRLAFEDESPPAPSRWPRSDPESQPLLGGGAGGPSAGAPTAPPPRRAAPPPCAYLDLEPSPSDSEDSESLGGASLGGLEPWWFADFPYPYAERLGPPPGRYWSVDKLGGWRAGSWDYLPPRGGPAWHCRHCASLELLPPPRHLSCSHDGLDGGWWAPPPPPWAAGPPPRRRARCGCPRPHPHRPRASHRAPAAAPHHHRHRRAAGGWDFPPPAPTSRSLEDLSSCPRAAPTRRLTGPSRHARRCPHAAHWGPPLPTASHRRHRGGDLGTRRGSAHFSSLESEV

Data set [12] addresses Glutamate receptor ionotropic, NMDA 2C (Rattus norvegicus) (UniProt Q00961). Kind of data set: Negative allosteric modulation of recombinant rat GluN2C receptor expressed in Xenopus laevis oocytes at 100 uM by two-electrode voltage clamp method. The note with it: Oocyte. The class given is cell-based. An outline of the steps: as §3
The target of data set [13] is Glutamate receptor ionotropic, NMDA 2B (Rattus norvegicus) (UniProt Q00960). Put plainly: Negative allosteric modulation of recombinant rat GluN2B receptor expressed in Xenopus laevis oocytes at 100 uM by two-electrode voltage clamp method. The class given is cell-based. The note with it: Oocyte. An outline of the steps:
as §3

Data set [14] addresses Glutamate receptor ionotropic, NMDA 2A (Rattus norvegicus) (UniProt Q00959). Put plainly: Negative allosteric modulation of recombinant rat GluN2A receptor expressed in Xenopus laevis oocytes at 100 uM by two-electrode voltage clamp method. Particulars: Oocyte. The class given is cell-based. A digest of the protocol:
as §3

Structures are written as SMILES.

Glutamate receptor ionotropic, NMDA 2B (Rattus norvegicus), sequence (Q00960 27-1482 limits assumed): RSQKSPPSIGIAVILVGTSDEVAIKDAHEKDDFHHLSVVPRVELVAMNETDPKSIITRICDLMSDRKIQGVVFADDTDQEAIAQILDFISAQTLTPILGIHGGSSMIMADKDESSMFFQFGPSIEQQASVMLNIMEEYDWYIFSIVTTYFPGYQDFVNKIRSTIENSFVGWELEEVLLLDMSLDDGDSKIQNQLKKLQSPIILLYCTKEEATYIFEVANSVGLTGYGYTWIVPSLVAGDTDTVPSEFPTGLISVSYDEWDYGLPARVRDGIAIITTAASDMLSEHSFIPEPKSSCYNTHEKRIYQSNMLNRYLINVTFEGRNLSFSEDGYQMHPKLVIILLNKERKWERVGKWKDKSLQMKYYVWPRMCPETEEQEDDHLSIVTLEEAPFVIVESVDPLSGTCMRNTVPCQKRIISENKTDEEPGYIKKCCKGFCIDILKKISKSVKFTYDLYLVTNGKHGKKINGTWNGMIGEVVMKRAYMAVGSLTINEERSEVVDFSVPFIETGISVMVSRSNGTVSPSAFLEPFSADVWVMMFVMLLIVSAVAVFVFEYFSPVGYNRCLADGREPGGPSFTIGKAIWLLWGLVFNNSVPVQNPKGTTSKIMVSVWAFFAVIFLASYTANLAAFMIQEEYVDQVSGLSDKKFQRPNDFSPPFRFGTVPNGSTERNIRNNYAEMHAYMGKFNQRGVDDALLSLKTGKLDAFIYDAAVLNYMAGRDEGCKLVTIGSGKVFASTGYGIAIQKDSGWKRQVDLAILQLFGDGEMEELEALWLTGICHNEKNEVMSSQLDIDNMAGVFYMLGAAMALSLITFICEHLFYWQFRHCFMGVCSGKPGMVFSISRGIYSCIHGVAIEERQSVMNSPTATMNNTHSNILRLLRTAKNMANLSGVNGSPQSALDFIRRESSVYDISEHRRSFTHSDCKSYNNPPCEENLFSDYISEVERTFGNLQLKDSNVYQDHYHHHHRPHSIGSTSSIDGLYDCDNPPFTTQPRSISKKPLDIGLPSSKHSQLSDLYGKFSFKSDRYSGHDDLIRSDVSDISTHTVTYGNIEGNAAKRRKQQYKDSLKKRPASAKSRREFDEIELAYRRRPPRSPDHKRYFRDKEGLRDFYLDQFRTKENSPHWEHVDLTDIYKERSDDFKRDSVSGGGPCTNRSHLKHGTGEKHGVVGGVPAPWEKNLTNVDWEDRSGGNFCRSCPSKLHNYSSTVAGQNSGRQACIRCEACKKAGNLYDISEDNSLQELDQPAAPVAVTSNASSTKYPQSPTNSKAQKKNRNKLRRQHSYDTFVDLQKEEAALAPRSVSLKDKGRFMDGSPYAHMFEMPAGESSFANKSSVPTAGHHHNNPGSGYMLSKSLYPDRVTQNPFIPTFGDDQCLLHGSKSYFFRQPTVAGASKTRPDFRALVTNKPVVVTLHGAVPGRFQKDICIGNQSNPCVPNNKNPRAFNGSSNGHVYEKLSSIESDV
Glutamate receptor ionotropic, NMDA 2C (Rattus norvegicus), sequence (Q00961 20-1237 limits assumed): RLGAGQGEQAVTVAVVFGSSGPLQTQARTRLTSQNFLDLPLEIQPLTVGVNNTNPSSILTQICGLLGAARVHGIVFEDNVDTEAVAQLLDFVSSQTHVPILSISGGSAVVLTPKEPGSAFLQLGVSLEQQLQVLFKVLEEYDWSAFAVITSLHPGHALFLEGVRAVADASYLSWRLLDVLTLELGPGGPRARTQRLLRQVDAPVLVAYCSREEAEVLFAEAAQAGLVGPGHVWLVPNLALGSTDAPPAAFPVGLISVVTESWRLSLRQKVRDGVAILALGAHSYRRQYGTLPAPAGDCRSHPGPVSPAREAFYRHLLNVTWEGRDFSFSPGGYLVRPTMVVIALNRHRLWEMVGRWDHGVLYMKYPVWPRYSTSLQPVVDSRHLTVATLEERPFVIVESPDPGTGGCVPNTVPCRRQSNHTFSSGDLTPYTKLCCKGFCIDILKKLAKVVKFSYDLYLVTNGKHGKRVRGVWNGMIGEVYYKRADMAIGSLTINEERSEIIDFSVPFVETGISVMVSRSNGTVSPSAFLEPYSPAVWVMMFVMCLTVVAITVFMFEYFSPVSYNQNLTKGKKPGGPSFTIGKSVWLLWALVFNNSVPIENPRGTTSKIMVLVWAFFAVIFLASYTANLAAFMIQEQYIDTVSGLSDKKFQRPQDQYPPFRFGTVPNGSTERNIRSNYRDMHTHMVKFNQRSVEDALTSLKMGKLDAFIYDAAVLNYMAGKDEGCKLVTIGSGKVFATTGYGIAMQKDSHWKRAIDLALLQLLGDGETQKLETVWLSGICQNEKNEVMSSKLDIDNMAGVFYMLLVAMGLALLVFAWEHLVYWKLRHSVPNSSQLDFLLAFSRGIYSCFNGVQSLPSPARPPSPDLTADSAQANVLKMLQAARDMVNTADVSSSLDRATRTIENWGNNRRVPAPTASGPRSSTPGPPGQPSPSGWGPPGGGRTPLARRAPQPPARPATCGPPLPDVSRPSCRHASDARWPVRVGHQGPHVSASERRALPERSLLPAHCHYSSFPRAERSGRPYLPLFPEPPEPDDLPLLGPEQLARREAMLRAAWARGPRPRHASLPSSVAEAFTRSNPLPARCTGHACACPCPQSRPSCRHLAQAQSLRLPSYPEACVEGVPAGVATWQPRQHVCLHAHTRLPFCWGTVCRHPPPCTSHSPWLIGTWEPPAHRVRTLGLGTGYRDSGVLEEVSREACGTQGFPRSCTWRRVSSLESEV

As to `O=C(CCCF)N1N=C(c2c(-c3ccc(Cl)cc3)c3ccccc3[nH]c2=O)CC1c1ccc(Cl)cc1` (centres undefined), the t1/2 in the data set on Liver microsomes [1] came out at 35 min. Besides, in the data set with Liver microsomes [2], the CLint came to 40 µL/min/mg. The Stability is 39% in the data set on Liver microsomes [3], 49% in the data set on Liver microsomes [4], 49% in the data set on Liver microsomes [5] and 67% in the data set on Liver microsomes [6]. The Drug recovery is given as 67% with MDCK [7] and 43% in the data set with MDCK [9]. For the same molecule, the Papp in the data set on MDCK [8] is 9.52 ×10⁻⁶ cm/s; in the data set on MDCK [10], 3.88 ×10⁻⁶ cm/s. The inhibition in data set [11], in [12], in data set [13] and in data set [14] was less than 30% each time.
